Measured values collected from several papers.
MAP4K3: Mitogen-activated protein kinase kinase kinase kinase 3 (MAP4K3, Homo sapiens, UniProt Q8IVH8)
OTUD6B: Deubiquitinase OTUD6B (OTUD6B, Homo sapiens, UniProt Q8N6M0)
ADORA1: Adenosine receptor A1 (ADORA1, Homo sapiens, UniProt P30542)
USP5: Ubiquitin carboxyl-terminal hydrolase 5 (USP5, Homo sapiens, UniProt P45974)
MMP7: Matrilysin (MMP7, Homo sapiens, UniProt P09237)

| Structure (SMILES) | target | effect on | action | method | tested at | inhibition |
| --- | --- | --- | --- | --- | --- | --- |
| C#Cc1n[nH]c2c(-c3cn([C@@H](C)c4ccccn4)c(=O)[nH]c3=O)cc(F)cc12 | MAP4K3 | enzyme activity | inhibitor |  | 0.1 µM | -2.5% |
| N=C(N)c1ccc2cc(OC(=O)c3ccc(N=C(N)N)cc3)ccc2c1 | OTUD6B | enzyme activity | inhibitor |  | 10 µM | 9% |
| O[C@H]1[C@H](n2cnc3c(NC(C4CCCC4)C4CCCC4)nc(Cl)nc32)[C@H]2C[C@@]2(CSc2ccccc2F)[C@H]1O | ADORA1 | ligand displacement |  | radioligand | 10 µM | -6% |
| COc1cc(Nc2ncc(F)c(Nc3ccc4c(n3)NC(=O)C(C)(C)O4)n2)cc(OC)c1OC | MAP4K3 | binding |  | competition with immobilised ligand | 10 µM | 52% |
| OC[C@@]12C[C@@H]1[C@@H](n1cnc3c(NC(C4CCCC4)C4CCCC4)nc(Cl)cc31)[C@H](O)[C@@H]2O | ADORA1 | ligand displacement |  | radioligand | 10 µM | 11% |
| CN(C)C(=O)COC(=O)Cc1ccc(OC(=O)c2ccc(NC(=N)N)cc2)cc1 | USP5 | enzyme activity | inhibitor |  | 10 µM | 1% |
| CN(CCN1CCC(OC(=O)Nc2ccccc2-c2ccccc2)CC1)C(=O)c1ccc(CN2CCC(C(N)=O)CC2)cc1 | Neuromedin-K receptor (TACR3, Homo sapiens, UniProt P29371) | ligand displacement |  | radioligand | 1 µM | 1% |
| CCOC(=O)c1ccc(OC(=O)CCCCCNC(=N)N)cc1 | OTUD6B | enzyme activity | inhibitor |  | 10 µM | 3% |
| Cn1cc(-c2cccc(N3CCc4c(sc5c4CC(C)(C)C5)C3=O)c2CO)cc(Nc2ccncn2)c1=O | Inhibitor of nuclear factor kappa-B kinase subunit alpha (CHUK, Homo sapiens, UniProt O15111) | enzyme activity | inhibitor |  | 1 µM | -5% |
| CNC(=O)[C@H](Cc1ccccc1)NC(=O)[C@H](CC(C)C)[C@H](CSc1cccs1)C(=O)NO | MMP7 | enzyme activity | inhibitor |  | 100 pM | 4% |
| Cn1c(=O)c2ncnnc2n(C)c1=O | USP5 | enzyme activity | inhibitor |  | 17 µM | 98% |
| C[C@H](C(=O)N[C@H]1COc2ccccc2[C@@H]1S(C)(=O)=O)c1ccc(F)cc1 | MMP7 | enzyme activity | inhibitor |  | 10 µM | -6% |
| O[C@H]1[C@H](n2cnc3c(NC(C4CCCCC4)C4CCCCC4)nc(Cl)nc32)[C@H]2C[C@@]2(CF)[C@H]1O | ADORA1 | ligand displacement |  | radioligand | 10 µM | 47% |
| C#Cc1n[nH]c2c(-c3cn([C@@H](C)c4ccccc4)c(=O)[nH]c3=O)cc(F)cc12 | MAP4K3 | enzyme activity | inhibitor |  | 0.1 µM | -1.9% |
| c1ccc(C(NCCNC(c2ccccc2)c2ccccc2)c2ccccc2)cc1 | MMP7 | enzyme activity | inhibitor |  | 10 µM | -5% |
